Reference: PubChem BioAssay
Calls of active or inactive are those of the source.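 The calls were made as follows, unless noted: active = viability loss from added drug above about 55%, and viability with drug at most 40%, in both replicates (limit read from the data, passing the limit was not always enough); inconclusive = both conditions met in only one replicate; inactive = neither replicate meets both conditions.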 Peptide text beside a SMILES is read from it. * marks the point of attachment. Boc = CC(C)(C)OC(=O)*

Tests used:
[1] = SK-BR-3 cell growth inhibitors, pilot screen, 24 h, human (AID 572;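 active = viability at or below 10% of carrier control in both of two separate runs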;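 also: compound exposure lasted between 18 and 24 h rather than exactly 24 h; 100% = carrier-treated control wells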); conditions: SK-BR-3 viability, CellTiter-Glo luminescence, at 10 µM, stronger effect = lower value
[2] = HUVEC growth inhibition – cell-based, human, primary screen (AID 575;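 active = viability at or below 30% in both replicate assays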;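 also: 100% = median of untreated cell wells with 0.1% DMSO on each plate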); conditions: HUVEC proliferation, CellTiter-Glo luminescence, 72 h; at 10 µM; stronger effect = lower value
How it was run: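 Material: primary human umbilical vein endothelial cells / Schedule: 72 h exposure, 37 °C, 5% CO2, 30 min RT equilibration / Signal: ATP-based CellTiter-Glo luminescent read / Read-out basis: percent of median DMSO-control luminescence / Control set: 32 DMSO-only cell-control wells (high), 32 MePR drug-control wells (low) per plate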

[3] = growth inhibitors of H69AR lung tumor, primary screen, human, duplicate replicates (AID 580;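 active = viability at or under a set limit in both replicates, limit being median viability minus 3 SD, cut at about 48% in these data, passing the limit was not always enough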;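 also: 100% = mean luminescence of untreated wells and 0% = no signal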); conditions: H69AR lung tumor cells viability, ATP luminescence, 72 h; at 10 µM; stronger effect = lower value
[4] = reversal of MRP1-mediated doxorubicin resistance, pilot screen, H69AR cells, doxorubicin co-treatment (AID 601); conditions: CellTiter-Glo, 72 h, at 10 µM; for differential viability (reversal): stronger effect = higher value
[5] = 384-well plate pilot, post-Golgi transport modulator project, inhibition of yeast transport mutant growth (AID 636; in the data active = inhibition above about 31%); conditions: absorbance 615 nm, about 18 h, stronger effect = higher value
[6] = growth suppression of yeast trafficking mutant, preliminary HTS, modulators of trafficking downstream of Golgi apparatus project, 1536-format plate, OD 615 nm (AID 637; in the data active = inhibition above about 30%); conditions: yeast transport mutant growth, absorbance 615 nm, 18 h; stronger effect = higher value
[7] = H69AR cells + 2 uM doxorubicin, measured here: viability with 2 uM doxorubicin, stronger effect = lower value
[8] = H69AR cells, compound alone cytotoxicity

| Structure (SMILES) | viability [1] | viability [2] | viability [3] | differential viability (reversal) ([4]; H69AR cells + 2 uM doxorubicin) | viability [4, 7] [%] | viability [4, 8] [%] | inhibition [5] | inhibition [6] |
| --- | --- | --- | --- | --- | --- | --- | --- | --- |
| C=CCN1C(=O)C2(/C(=C(\O)c3ccc4c(c3)OCCO4)C(=O)C(=O)N2CCCOC)c2ccccc21 (centres undefined) | 109% (inactive) | 96.6% (inactive) | 95.9% (inactive) | 11.2% (inactive) | 84.7 | 95.9 | -8.36% (inactive) | 0.48% (inactive) |
| COc1cccc(-c2csc(N3CCN(CC(=O)Nc4ccc5c(c4)OCO5)CC3)n2)c1 | 106% (inactive) | 78.9% (inactive) | 80.3% (inactive) | -1.21% (inactive) | 81.5 | 80.3 | -2.34% (inactive) | 0% (inactive) |
| CCCCOc1ccc(S(=O)(=O)n2c(C)nc3ccccc32)cc1 | 138% (inactive) | 53.2% (inactive) | 87.1% (inactive) | -7.77% (inactive) | 94.8 | 87.1 | -3.38% (inactive) | 1.33% (inactive) |
| c1ccc(Cn2nnnc2CN2CCCC2)cc1 | 112% (inactive) | 101% (inactive) | 99.4% (inactive) | 2.88% (inactive) | 96.5 | 99.4 | -6.3% (inactive) | 0.48% (inactive) |
| CCCN(CC1CC1)C(=O)Nc1ccccc1C | 94% (inactive) | 101% (inactive) | 104% (inactive) | 12.2% (inactive) | 92.2 | 104 | -1.04% (inactive) | -12.9% (inactive) |
| CC(=O)c1c(O)cc(C)n(Nc2nc(C)cc(C)n2)c1=O | 91% (inactive) | 84.6% (inactive) | 71.9% (inactive) | -28.5% (inactive) | 100 | 71.9 | -4.05% (inactive) | -0.73% (inactive) |
| CCOc1ccc(C2C(C#N)=C(N)Oc3cc(C)n(Cc4ccco4)c(=O)c32)cc1OC (centres undefined) | 99% (inactive) | 84.2% (inactive) | 76.7% (inactive) | -5.13% (inactive) | 81.9 | 76.7 | -0.41% (inactive) | -8.23% (inactive) |
| CCn1cc(C(=O)O)c(=O)c2cc(F)c(N3CCNCC3)nc21 | 106% (inactive) | 84% (inactive) | 105% (inactive) | 3.24% (inactive) | 102 | 105 | 2.34% (inactive) | -2.33% (inactive) |
| NC(=O)N1c2ccccc2C=Cc2ccccc21 | 95% (inactive) | 79.4% (inactive) | 107% (inactive) | 9.74% (inactive) | 97.1 | 107 | -2.86% (inactive) | 3.17% (inactive) |
| CCc1ccccc1NC(=O)C(CC)Sc1nc2cc3c(cc2c(=O)n1Cc1ccco1)OCO3 (centres undefined) | 95.5% (inactive) | 62.6% (inactive) | 28.3% (active) | 13.2% (inactive) | 15.1 | 28.3 | -3.47% (inactive) | 2.74% (inactive) |
| COC(=O)c1ccccc1NC(=O)c1cnc2sccn2c1=O | 110% (inactive) | 87.9% (inactive) | 104% (inactive) | 8.43% (inactive) | 95.5 | 104 | -3.6% (inactive) | -0.91% (inactive) |
| COCCNC(=O)NC(=O)COC(=O)Cc1ccc2c(c1)OCCO2 | 81% (inactive) | 111% (inactive) | 99.2% (inactive) | 6.6% (inactive) | 92.6 | 99.2 | -2.88% (inactive) | 3.82% (inactive) |
| c1ccc(-c2cc(CSc3nc4ccccc4[nH]3)on2)cc1 | 94% (inactive) | 91.8% (inactive) | 102% (inactive) | 15.5% (inactive) | 86.5 | 102 | -6.13% (inactive) | 3.09% (inactive) |
| NC(=O)c1ccsc1NC(=O)COC(=O)Cc1ccsc1 | 87% (inactive) | 100% (inactive) | 110% (inactive) | -0.11% (inactive) | 110 | 110 | -4.25% (inactive) | 1.27% (inactive) |
| CCn1nc(C(=O)O)c(=O)c2cc3c(cc21)OCO3 | 69% (inactive) | 86.7% (inactive) | 106% (inactive) | 6.56% (inactive) | 99.3 | 106 | -1.17% (inactive) | 1.83% (inactive) |
| CCC1CCCCN1c1nc(-c2ccncc2)nc2ccccc12 (centres undefined) | 76.5% (inactive) | 15.1% (active) | 14.5% (active) | -40.4% (inactive) | 55 | 14.5 | -0.79% (inactive) | 0.49% (inactive) |
| CC1(C)S[C@@H]2[C@H](NC(=O)[C@H](C(=O)O)c3ccsc3)C(=O)N2[C@H]1C(=O)O | 105% (inactive) | 91.5% (inactive) | 102% (inactive) | 2.32% (inactive) | 99.3 | 102 | -0.26% (inactive) | -0.17% (inactive) |
| Cc1nc(NC(=O)C23CCC(C)(C(=O)O2)C3(C)C)sc1C (centres undefined) | 133% (inactive) | 107% (inactive) | 99.2% (inactive) | 13.9% (inactive) | 85.4 | 99.2 | -2.99% (inactive) | 0.16% (inactive) |
| CCOc1ccc(S(=O)(=O)N(C)C)cc1-c1nc2c(C(C)(C)C)nn(C)c2c(=O)[nH]1 | 99% (inactive) | 103% (inactive) | 78.9% (inactive) | 0.77% (inactive) | 78.1 | 78.9 | -2.03% (inactive) | -3.09% (inactive) |
| CCC(C)C(NC(=O)OC(C)(C)C)C(=O)NC(CC(C)C)C(N)=O (stereo not drawn) (Boc-Ile-Leu-NH2; configuration not given here) | 109% (inactive) | 114% (inactive) | 98.9% (inactive) | 9.78% (inactive) | 89.1 | 98.9 | -2.73% (inactive) | -1.8% (inactive) |
| O=C(NCCN1CCOCC1)C1CCC(=O)N1Cc1ccccc1Cl (centres undefined) | 148% (inactive) | 96.4% (inactive) | 90% (inactive) | 3.78% (inactive) | 86.3 | 90 | -1.43% (inactive) | -1.48% (inactive) |
| COCCNC(=O)C(c1ccc(C)o1)N(C(=O)c1snc(C(N)=O)c1N)c1ccc(C)cc1 (centres undefined) | 100% (inactive) | 87.5% (inactive) | 92.1% (inactive) | 9.05% (inactive) | 83.1 | 92.1 | -3.87% (inactive) | 3.64% (inactive) |
| COc1ccc(C2C3=C(CCCC3=O)Nc3nc(SCc4ccccc4)nn32)cc1OC (centres undefined) | 101% (inactive) | 121% (inactive) | 74.9% (inactive) | -21% (inactive) | 96 | 74.9 | -4.46% (inactive) | 0.36% (inactive) |
